Active and inactive are the calls of the source. The rule behind the calls is not given here.
Columns and labels:
IMR-32 [1] = test: Cytotoxicity against human IMR32 cells after 48 hrs by CellTiter-Glo assay; type: functional, cell-based; conditions: for IC50: IMR-32, 48 h
Summary of the method: (§1)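 Cells plated at 2000/well and preincubated 2 h, then exposed for 48 h to serial dilutions from 0.3 to 30.0 μM. Controls were 5-FU (positive) and fresh medium (negative). Each concentration ran in triplicate, and viability was read by CellTiter-Glo luminescence per the kit protocol.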

HCT-116 [2] = test: Cytotoxicity against human HCT116 cells after 48 hrs by CellTiter-Glo assay; type: functional, cell-based; conditions: for IC50: HCT-116, 48 h; summary of the method: as §1
IMR-32 [3] = test: Cytotoxicity against human IMR32 cells up to 30 uM after 48 hrs by CellTiter-Glo assay; type: functional, cell-based; summary of the method: as §1
HCT-116 [4] = test: Cytotoxicity against human HCT116 cells up to 30 uM after 48 hrs by CellTiter-Glo assay; type: functional, cell-based; summary of the method: as §1
Staphylococcus aureus = test: Antibacterial activity against Staphylococcus aureus ATCC 43300 at 100 ug/ml incubated for 24 to 48 hrs; type: functional, organism-based
Summary of the method: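 Agar well diffusion: sample dissolved in DMSO at 0.1 mg/mL, 10 μL applied to a 4 mm well cut in YM agar seeded with an overnight S. aureus ATCC 43300 culture; plates held at 37 °C and read for inhibition zones after 24–48 h.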

Candida albicans = test: Antifungal activity against Candida albicans ATCC 10231 at 100 ug/ml measured at 24 hrs by agar well diffusion method
BT-474 [5] = test: Cytotoxicity against human BT474 cells up to 30 uM after 48 hrs by CellTiter-Glo assay; type: functional, cell-based; summary of the method: as §1
Cryptococcus neoformans = test: Antifungal activity against Cryptococcus neoformans H99 at 100 ug/ml measured at 48 hrs by agar well diffusion method; conditions: var grubii H99
BT-474 [6] = test: Cytotoxicity against human BT474 cells after 48 hrs by CellTiter-Glo assay; type: functional, cell-based; summary of the method: as §1

Structure (SMILES) | IC50 (IMR-32 [1]) [µM] | IC50 (HCT-116 [2]) [µM] | Activity (IMR-32 [3]) | Activity (HCT-116 [4]) | Activity (Staphylococcus aureus) | Activity (Candida albicans) | Activity (BT-474 [5]) | Activity (Cryptococcus neoformans) | Activity (IMR-32 [1]) | Activity (BT-474 [6]) | IC50 (BT-474 [6]; BT-474, 48 h) [µM] | Activity (HCT-116 [2])
O=c1[nH]cc(F)c(=O)[nH]1 [FLUOROURACIL] | 5.7 | 6.5 | – | – | – | – | – | – | – | – | – | –
CCCCCCCc1cc(OC(=O)c2c(CCCCCCC)cc(O)c([C@@H]3O[C@H](CO)[C@@H](O)[C@H](O)[C@H]3O)c2O)cc(O)c1C(=O)O | – | – | inactive | inactive | inactive | inactive | inactive | inactive | – | – | – | –
CCCCCCCc1cc(OC(=O)c2c(CCCCCCC)cc(O)c([C@@H]3O[C@H](CO)[C@@H](O)[C@H](O)[C@H]3O)c2O)cc(O)c1C(=O)O[C@@H]1C(=O)C(CO)=C[C@@H](O)[C@H]1O | 6 | 7.3 | – | – | inactive | inactive | – | inactive | Dose-dependent effect | Dose-dependent effect | 9.7 | Dose-dependent effect
